Published values pooled from the literature.
Each line is one published result; the experiments were not run side by side.
Target: Protein-tyrosine kinase 2-beta (PTK2B, Homo sapiens, UniProt Q14289)

Nc1ncnc2occ(-c3ccc(NC(=O)Nc4cc(C(F)(F)F)ccc4F)cc3)c12 has a remaining signal of 2.8% (cell-free assay, inhibitor; 20 µM).
With CNC(=O)c1ccc(Nc2ncc(C(F)(F)F)c(NCc3nccnc3N(C)S(C)(=O)=O)n2)cc1 the remaining binding was 8.3% (binding, competition with immobilised ligand; 1 µM).
With CNC(=O)c1cc(Oc2ccc(NC(=O)Nc3ccc(Cl)c(C(F)(F)F)c3)cc2)ccn1 the inhibition was -3% (enzyme activity, inhibitor; 0.3 µM).
With COc1cc(Cl)c(C(=O)N[C@@H](CN[C@H]2CC[C@@H](N)CC2)Cc2ccc(C#N)cc2)cc1-c1ccc(CN[C@H](C)c2ccc(C)cc2)o1 the remaining activity was 101% (enzyme activity, inhibitor; 1 µM).
O=C(Nc1cnn(-c2csc(C(=O)NC3COC3)c2)c1)Nc1c(F)cccc1Cl gave a remaining activity of 91% (enzyme activity, inhibitor; 5 µM).
With Cc1cnc(NC2CCOCC2)nc1-n1cnc(C(=O)NC(CN)c2cc(F)cc(Cl)c2)c1 (stereo not shown) the remaining activity was 99% (enzyme activity, inhibitor, radiometric; 1 µM).
For CNC(=O)c1cc2c(Oc3ccc(NC(=O)C4(C(=O)Nc5ccc(F)cc5)CC4)cc3)ccnc2cc1OC, the inhibition was 79% (enzyme activity, inhibitor, radiometric; 1 µM).
The remaining binding of CCCCN(CCCC)C(=O)CN1C[C@H](c2cc(OC)c3c(c2)OCO3)[C@@H](C(=O)O)[C@@H]1CC(C)(C)CCC is reported as 100% (cell-free assay, competition with immobilised ligand; 1 µM).
The inhibition of COc1cc2ncnc(Nc3ccc(Oc4ccccc4)cc3C)c2cc1OC is reported as 3% (enzyme activity, inhibitor; 1 µM).
The remaining binding of CCS(=O)(=O)c1cc2cc(C[C@](O)(CC(C)(C)c3ccc(F)cc3C(N)=O)C(F)(F)F)[nH]c2cn1 is reported as 100% (cell-free assay, competition with immobilised ligand; 1 µM).
With CC/C(=N\NC(=O)NCc1cccc(O)c1)c1ccc(O)c(C)c1O the inhibition was -0.1% (enzyme activity, inhibitor; 0.1 µM).
COc1cc2ncnc(Nc3ccc(F)c(Cl)c3)c2cc1OCCCN1CCOCC1 has a remaining signal of 98.9% (cell-free assay; 0.5 µM).
O=C(Nc1ccc(Oc2ccc(F)cc2)cc1)N1CCc2ncccc2[C@H]1c1ccc(F)cc1 gave a remaining binding of 89% (cell-free assay, competition with immobilised ligand; 1 µM).
Oc1cccc(-c2nc(N3CCOCC3)c3oc4ncccc4c3n2)c1 has a remaining signal of 103% (cell-free assay; 0.5 µM).
O=C(N1CCS(=O)(=O)CC1)N1C[C@H](c2ccc(OC(F)(F)F)cc2)C[C@H](c2nc(C3CC3)no2)C1 gave a remaining binding of 99% (cell-free assay, competition with immobilised ligand; 1 µM).
With Cc1[nH]c(/C=C2\C(=O)Nc3ccc(F)cc32)c(C)c1C(=O)N[C@H]1CCN(C(=O)N(C)C)C1 the remaining activity was 109% (enzyme activity, inhibitor; 0.1 µM).
With CCN(CC)CCNC(=O)c1c(C)[nH]c(/C=C2\C(=O)Nc3ccc(F)cc32)c1C the inhibition was 97% (enzyme activity, inhibitor; 10 µM).
Cc1nc(C2CCN(C(=O)c3ccc(OC(F)(F)F)cc3N)CC2)c2ncc(N3CCN(C)CC3)cc2n1 has a remaining binding of 100% (cell-free assay, competition with immobilised ligand; 1 µM).
COc1cc2c(N3CCN(C(=O)Nc4ccc(OC(C)C)cc4)CC3)ncnc2cc1OCCCN1CCCCC1 gave a remaining signal of 99.3% (cell-free assay; 0.5 µM).
